# High-throughput results as filed in PubChem.
# The list is not random: actives were taken first. Their share in the collection is about 4.6%.
# OX1R antag-1: antagonists of human orexin 1 receptor; O43613; CHO/OX1R cells, Fluo-8 calcium fluorescence, orexin A; inhibition, % at 5 µM; actives 0.43% (n = 330,000); AID 434989;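 active means inhibition above its plate's threshold, mean inhibition of all tested compounds on the plate plus 3 SD, cut at about 37% in these data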;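 further: 0% = orexin A challenge wells and 100% = SB-334867-A antagonist wells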
# TAAR1 agonist: human TAAR1 agonism; CHO RD-HGA16 TAAR1, Fluo-8 calcium fluorescence; vehicle wells 0%, saturating PEA agonist 100%; activation, % at 3 µM; actives 0.99% (n = 360,000); AID 624467;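 active means activation above the mean activation of all test compounds in the run plus 3 SD, cut at about 38% in these data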
#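 System: CHO-derived RD-HGA16 cells with stable Gα16 and human TAAR1. Times: 17-24 h plating, Fluo-8 75 min 37 °C, 30 min RT. Measured by: calcium-sensitive Fluo-8 signal, excitation 470-495, emission 515-575 nm. Read-out basis: % activation relative to PEA EC100 response. Control set: DMSO and PEA EC100. Repeats: no replicates (n 1).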
# CHO parental Ca: signal in parental CHO cells, OX1R antagonist counter-screen | inhibition, % at 5.6 µM | parental CHO-K1, ATP-induced calcium, Fluo-8 fluorescence | actives 0.63% (n = 330,000);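 active means inhibition above that plate's mean sample inhibition plus 3 SD, cut at about 26% in these data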;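 further: 0% = ATP-challenged DMSO wells and 100% = DMSO wells without ATP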
#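 Test system: parental CHO cells; detection: calcium-sensitive Fluo-8 fluorescence; evaluation: percent inhibition of calcium signal; also added: ATP as calcium-mobilizing challenge; repeats: one well per compound; control set: ATP-challenged DMSO wells low, unchallenged DMSO wells high; compound: single nominal dose of 5.6 µM per compound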
# TAAR1 antag: human TAAR1 antagonism. inhibition, % at 3 µM. AID 624466. Q96RJ0. actives 1.5% (n = 360,000). CHO RD-HGA16 TAAR1, Fluo-8 calcium fluorescence, antagonist;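 active means inhibition above a per-plate cutoff, the mean inhibition of test compounds on that plate plus 3 SD, cut at about 49% in these data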;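 further: 0% = DMSO plus EC80 beta-PEA response and 100% = DMSO alone without agonist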
#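 test system = CHO RD-HGA16 cells bearing hTAAR1 | replication = singlicate | controls = DMSO-only wells and EC80 β-PEA-stimulated wells | reagent = EC80 β-phenethylamine stimulus | read-out basis = percent inhibition of PEA-evoked calcium signal, max/basal emission ratio | schedule = seeding 17-24 h prior, 75-min 37 °C, 30-min RT dye loading | signal = kinetic Fluo-8 calcium fluorescence measurement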
# GPR7 antagonist: human neuropeptides B/W receptor 1 antagonism | P48145 | GPR7-expressing cells, fluorescence antagonist assay | inhibition, % at 4.4 µM | actives 1.1% (n = 290,000) | AID 1861; in the data active means inhibition above about 16%, passing the limit was not always enough;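 further: cells stimulated with the agonist NPW; 0% = agonist with vehicle and 100% = vehicle without agonist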
# Target sequence (P48145 whole entry, looked up): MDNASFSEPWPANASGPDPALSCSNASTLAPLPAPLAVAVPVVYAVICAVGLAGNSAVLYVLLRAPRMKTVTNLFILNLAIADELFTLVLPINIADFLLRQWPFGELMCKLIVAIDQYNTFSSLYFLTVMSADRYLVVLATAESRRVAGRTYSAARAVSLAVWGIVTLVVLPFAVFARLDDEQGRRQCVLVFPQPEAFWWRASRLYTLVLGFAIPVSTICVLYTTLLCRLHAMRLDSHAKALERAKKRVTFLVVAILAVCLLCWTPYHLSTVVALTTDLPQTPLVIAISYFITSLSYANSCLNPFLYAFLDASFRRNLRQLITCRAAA
# OX1R antag-2: OX1R (human) antagonism; actives 1.8% (n = 330,000); AID 485270; inhibition, % at 6.6 µM; OX1R-expressing cells, FRET antagonist read-out; in the data active means inhibition mostly above about 38%, no sharp cut-off; inactive means mostly below about 40%;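 further: 0% = agonist challenge alone and 100% = reference antagonist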
# TAAR1 nonsel count: nonselective antagonist in TAAR1 antagonist counter-screen; shares compounds with TAAR1 antag; inhibition, % at 3 µM; counterscreen cell line, calcium fluorescence, antagonist mode; AID 651780; actives 77% (n = 2,400); in the data active means inhibition above about 22%;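 further: CHO-Ga16 host cells stimulated with ATP at an EC80 level; 0% = agonist EC80 plus vehicle and 100% = vehicle without agonist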
# TAAR1 antag conf: human TAAR1 antagonism, confirmed; TAAR1-expressing cells, fluorescence antagonist read-out; AID 651785; shares compounds with TAAR1 antag; inhibition, % at 3 µM; actives 40% (n = 2,400); in the data active means inhibition above about 49%;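 further: CHO-Ga16 host cells challenged with agonist PEA near its EC80; 0% = agonist at EC80 plus vehicle and 100% = vehicle with no agonist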
# Ga16 nonsel ag: counter-screen for TAAR1 antagonists: nonselective Ga16 agonists. shares compounds with TAAR1 antag. Ga16-expressing cells, calcium fluorescence, agonist counterscreen. activation, % at 3 µM. actives 18% (n = 2,400). AID 651953; in the data active means activation above about 12%;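 further: 0% = vehicle wells and 100% = saturating stimulus response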
# TAAR1 ag count: activates human TAAR1 in antagonist counter-screen. hTAAR1 cell line, fluorescence activation, agonist mode. activation, % at 3 µM. AID 651955. actives 2% (n = 2,400). shares compounds with TAAR1 antag; in the data active means activation above about 37%;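 further: CHO cells stably expressing TAAR1 with calcium dye readout; 0% = DMSO vehicle and 100% = full agonist response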
# * = called active by the depositor; · = no result shown.
SMILES,OX1R antag-1,TAAR1 agonist,CHO parental Ca,TAAR1 antag,GPR7 antagonist,OX1R antag-2,TAAR1 nonsel count,TAAR1 antag conf,Ga16 nonsel ag,TAAR1 ag count
Cc1nn(C)cc1C(C(=O)NC1CCCCC1)N(C(=O)Cc1cccs1)c1ccc(Cl)cc1 (configuration not stated),-19.8,29.3,-13.6,61.1*,-12.1,14.1,29.7*,53.5*,13.3*,23.3
CC(C)(C)OC(=O)NCc1ccc(CNC(=O)c2[nH]cnc2C(=O)NCC(=O)OCc2ccccc2)cc1,7.5,23.5,8.3,91.8*,6.1,25.0,48.9*,66.5*,12.5*,11.7
CCCCNc1c(-c2cccc(-c3cc(C(C)=O)cs3)c2)nc2ccc(C)cn12,-13.0,14.7,-14.9,67.5*,·,50.0,36.0*,54.0*,6.6,4.8
CN(CC(=O)Nc1ccc(Cl)cc1)C(=O)c1cc(-c2cccs2)nn1-c1ccccc1,-34.1,3.4,-34.3,66.4*,·,14.2,24.6*,42.1,6.0,3.7
C=C(C)C1CCC(C)=C1COC(=O)Nc1ccccc1 (configuration not stated),-3.5,20.8,-27.1,53.4*,-6.3,22.4,-2.1,2.1,-1.3,-2.8
Cc1ccc(C2=N/C(=C\c3cccc(F)c3)C(=O)O2)cc1,-12.0,0.0,-15.2,5.8,-2.4,8.7,·,·,·,·
COc1ccc(CCNC(=O)C(=O)NCC2CCCN2S(=O)(=O)c2cccs2)cc1 (configuration not stated),-26.8,17.7,-18.4,46.1,·,9.3,·,·,·,·
O=C(CSc1ncnc2c1nnn2-c1ccc(F)cc1)NCc1ccco1,-3.8,37.2,-5.7,63.7*,-4.2,17.9,14.3,9.3,5.2,-1.6
COC(=O)CCCC[C@@H]1O[C@H](CCc2ccccc2)CC2=C1C(=O)OC(C)(C)O2,·,5.8,·,60.8*,·,·,26.5*,49.6*,3.8,4.8
COc1ccc2nc(-c3ccc(CN4CCC(c5nc6ccccc6[nH]5)CC4)cc3)c(-c3ccccc3)nc2c1,·,17.3,·,75.8*,·,·,34.2*,39.6,11.2,19.8
O=C(Nc1ccc(Cl)cc1)c1csc([C@@H]2O[C@H](CO)[C@@H](O)[C@H]2O)n1,·,2.1,·,8.3,·,·,·,·,·,·
CC(C)(C)N=C1C([N+](=O)[O-])=CC=C2C1=NC1(CCCCC1)N2O,-20.0,-0.1,-0.6,-16.5,-1.8,15.7,·,·,·,·
CC1(C(=O)Nc2cccc3ccccc23)CCN1C(=O)Cc1ccccc1Cl (configuration not stated),·,0.7,·,5.4,·,·,·,·,·,·
CCC(Cc1ccccc1)NC(=O)c1ccc2nc(N3CCOCC3)sc2c1 (configuration not stated),-31.4,1.9,-9.9,-4.0,-4.5,17.1,·,·,·,·
O=C(CCCOc1ccc(Cl)cc1Cl)N1CCCc2ccccc21,-29.1,5.9,-42.1,49.9*,8.0,10.5,14.0,12.2,0.4,-0.8
COC(=O)C1=C(C)N(Cc2ccccc2C(F)(F)F)C(=NCc2ccc(C(F)(F)F)cc2)NC1c1cccc(F)c1 (configuration not stated),·,8.9,·,-23.5,·,·,·,·,·,·
COc1cccc(-c2nn(-c3ccc(C)cc3)cc2C(=O)N(C)CC(=O)Nc2cccc(F)c2)c1,2.9,4.3,-17.7,61.5*,·,10.5,29.5*,33.3,4.5,6.4
N=c1c2c(ncn1CCN1CCOCC1)Oc1cc(O)ccc1C2c1ccccc1 (configuration not stated),-20.1,17.5,-9.8,75.2*,-9.4,12.4,22.1*,39.7,7.9,10.5
CC1(C(=O)Nc2cccc3ncccc23)CCN1C(=O)CCc1ccccc1 (configuration not stated),·,1.8,·,10.1,·,·,·,·,·,·
